# Screens: PubChem, Sanford-Burnham Center for Chemical Genomics
# SENP6 inh: blocks the human protease SENP6. Q9GZR1. Recombinant SENP6 catalytic domain, aminoluciferin luminescence. inhibition, % at 10 µM. 330,000 tested, 1.8% active;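 active means inhibition above about 50% at the single tested dose, limit read from the data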;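 further: plate controls were DMSO wells with enzyme for no effect and DMSO wells lacking enzyme for full effect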
# NRP1-CendR mod: NRP-1/CendR interaction modulation; O14786; FAM-RPARPAR peptide binding to NRP-1, fluorescence polarization; inhibition, % at 25 µM; 360,000 tested, 0.85% active;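 active means inhibition or corrected inhibition above about 18%, plus a signal ratio from 0.5 to 1.5, limit read from the data, passing the limit was not always enough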
# SENP8 block-1: blocks human SENP8 cleavage of Nedd8 substrate. Q96LD8. recombinant SENP8, Nedd8 substrate fluorescence. inhibition, % at 20 µM. 360,000 tested, 0.64% active. AID 602440; in the data active means inhibition mostly above about 40%, no sharp cut-off; inactive means mostly below about 27%
# Target sequence (Q96LD8 whole entry, looked up): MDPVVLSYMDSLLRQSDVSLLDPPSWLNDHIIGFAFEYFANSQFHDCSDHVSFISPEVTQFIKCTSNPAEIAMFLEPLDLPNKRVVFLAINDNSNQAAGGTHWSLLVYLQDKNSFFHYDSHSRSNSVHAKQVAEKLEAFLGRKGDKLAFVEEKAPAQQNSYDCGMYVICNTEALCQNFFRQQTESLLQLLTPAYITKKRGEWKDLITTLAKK
# SENP7 inh: SENP7 protease inhibition | Q9BQF6 | recombinant SENP7, Z-RLRGG-aminoluciferin luminescence, 40 min | inhibition, % at 5 µM | 330,000 tested, 1.5% active;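 active means inhibition above about 50% at the single test dose, limit read from the data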;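 further: plate controls were DMSO with enzyme for no effect and no enzyme buffer wells for full effect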
# SENP1 FRET inh: SENP1 (human) catalytic domain inhibition. recombinant SENP1 catalytic domain, CyPet-SUMO1-YPet FRET cleavage. AID 624204. Q9P0U3. 360,000 tested, 0.21% active. inhibition, % at 10 µM;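 active means inhibition at least 30% at 10 µM, raw YFP signal under a set limit, fluorescence ratio 0.5 to 1.5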;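 further: 0% = enzyme with DMSO and 100% = no enzyme wells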
# Target sequence (Q9P0U3 419-644 limits assumed): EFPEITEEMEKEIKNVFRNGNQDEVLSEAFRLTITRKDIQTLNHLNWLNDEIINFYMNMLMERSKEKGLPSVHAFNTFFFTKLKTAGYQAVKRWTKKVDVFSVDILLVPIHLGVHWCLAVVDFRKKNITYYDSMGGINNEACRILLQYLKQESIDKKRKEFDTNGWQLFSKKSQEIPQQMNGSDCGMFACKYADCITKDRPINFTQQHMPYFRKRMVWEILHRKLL
#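 Test system: hSENP1 catalytic domain, recombinant; Amount: 20 pM final SENP1 enzyme; Medium: Tris pH 8 buffer plus EDTA, NaCl, BME, BSA, NP40, catalase; Schedule: 50 min enzyme reaction, room temperature, light-protected; Technique: FRET fluorescence in CFP and YFP emission channels; Controls: no-enzyme wells low, DMSO-plus-enzyme wells high control.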
# SENP8 block-2: inhibitors of human SENP8 protease. 330,000 tested, 1.2% active. AID 2540. Q96LD8. purified SENP8, Z-RLRGG-aminoluciferin cleavage, luminescence. inhibition, % at 10 µM; in the data active means inhibition above about 50%
# SENP8 conf: confirmation of human SENP8 protease inhibitors. shares compounds with SENP7 inh. Recombinant SENP8, Z-RLRGG-aminoluciferin luminescence, 60 min. inhibition, % at 12.5 µM. 6,200 tested, 40% active;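 active means mean inhibition across replicates above about 50%, limit read from the data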
# SENP6 conf: confirmation of human SENP6 protease inhibitors | inhibition, % at 12.5 µM | 6,200 tested, 58% active | AID 488915 | recombinant SENP6, Z-RLRGG-aminoluciferin luminescence | shares compounds with SENP7 inh
# SENP7 confirm: confirmation of human SENP7 protease inhibitors; shares compounds with SENP7 inh; 6,200 tested, 69% active; inhibition, % at 12.5 µM; recombinant SENP7, Z-RLRGG-aminoluciferin luminescence, 40 min
# Casp3 SENP sel: inhibits human caspase-3 in SENP selectivity test; shares compounds with SENP7 inh; purified caspase-3, Z-DEVD-aminoluciferin luminescence, 60 min; inhibition, % at 12.5 µM; 6,200 tested, 60% active;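 active means mean inhibition above about 50%, limit read from the data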;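 further: plate controls were enzyme with DMSO for no effect and wells without caspase-3 for full effect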
# Target sequence (P42574 28-227 limits assumed): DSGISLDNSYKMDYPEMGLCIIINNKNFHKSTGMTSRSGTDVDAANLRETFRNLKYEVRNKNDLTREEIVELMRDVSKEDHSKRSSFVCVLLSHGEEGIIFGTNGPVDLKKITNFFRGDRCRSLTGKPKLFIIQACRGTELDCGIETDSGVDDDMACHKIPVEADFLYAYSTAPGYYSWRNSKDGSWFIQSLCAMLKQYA
# Luc interf: luminescence interference (SENP counter-screen) | shares compounds with SENP7 inh | Pre-incubated SENP8/Z-RLRGG-aminoluciferin, luciferase luminescence interference | inhibition, % at 12.5 µM | 6,200 tested, 39% active;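 active means mean inhibition above about 50% when retested at one dose, limit read from the data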;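 further: plate controls were DMSO wells with completed reaction for no effect and substrate without enzyme for full effect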
# An asterisk follows results filed as active; i = inactive; / = no result shown. Most compounds without a hit are left out; they make up all but 3.3% or so of the library.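 How the source made its calls, unless noted: active means mean inhibition above about 50% in the one-dose retest (limit read from the data); inactive means the rest.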
SMILES,SENP6 inh,NRP1-CendR mod,SENP8 block-1,SENP7 inh,SENP1 FRET inh,SENP8 block-2,SENP8 conf,SENP6 conf,SENP7 confirm,Casp3 SENP sel,Luc interf
CCS(=O)(=O)N1Cc2cc(C(=O)NCC3CC3)nc(-c3cccc(-c4cccnc4)c3)c2[C@@H]1CCO,/,-6,18,/,0,/,/,/,/,/,/
O=C(/C=C/c1ccc(-c2ccccc2[N+](=O)[O-])o1)c1ccccc1,/,5,2,/,-12,/,/,/,/,/,/
CC1=NN(C(N)=S)C(=O)C1N=Nc1ccc(Cl)cc1Cl (configuration not stated),91*,14,30,36,0,94*,81*,86*,94*,72*,67*
Cc1ccnc(NC(=O)c2cc3cc(F)ccc3s2)c1,87*,-12,-66,73*,-1,73*,79*,78*,95*,73*,60*
COc1ccc(CN2C(=O)Cc3c2nc(N)c2c(N)nc(N4CCCCC4)c(C#N)c32)cc1,61*,/,/,-2,/,4,12,12,7,4,0
CCCCn1nc(C(=O)N(C)C2CCCCC2)c2ccccc2c1=O,-5,5,8,-8,2,-11,/,/,/,/,/
CCCCOc1ccc(C(=O)N2CCCCCC2)cc1,18,-1,20,-8,2,-7,/,/,/,/,/
Cc1ccc(NC(=O)c2cc(C)n(-c3cccc(C)c3)c2C)cc1,18,19,17,-3,-3,-4,/,/,/,/,/
CCCCc1c(-c2ccccc2F)ncn1CCc1ccccc1OC,/,-6,5,/,3,/,/,/,/,/,/
O=C(Nc1ccc2c(c1)CCC2)c1ccc(F)cc1,87*,-11,14,87*,1,1,85*,84*,96*,82*,80*
CCCc1ccc(C(=O)O/N=C(\N)c2ccccn2)cc1,100*,2,19,100*,0,97*,97*,100*,102*,98*,78*
Cc1ccccc1N=C1Nc2ccccc2CS1,86*,10,21,80*,3,74*,34,79*,95*,79*,45
C=CCn1c(SCC(=O)Nc2cc(OC)c(NC(=O)c3ccco3)cc2OC)nnc1-c1ccncc1,-6,12,-22,-4,-2,-12,/,/,/,/,/
CN(CCCn1ccc(N)nc1=O)Cc1ccco1,/,-2,5,/,0,/,/,/,/,/,/
COc1cccc(C(=O)O/N=C(\N)c2ccccn2)c1,97*,-16,4,98*,3,95*,97*,98*,102*,98*,98*
Cc1cc(C(=O)Nc2ccccc2)oc1C,64*,7,25,49,1,42,58*,55*,87*,83*,61*
Cc1cc(CN2CCN(CC(=O)Nc3cc(Cl)ccc3-n3cncn3)CC2)no1,-10,-5,-1,9,-3,-4,/,/,/,/,/
O=C(c1cnn(-c2ccccc2)c1)c1cc(Br)ccc1O,-7,0,24,-4,2,-13,/,/,/,/,/
COc1ccccc1C(=O)NC(=O)Nc1cccc(Cl)c1,79*,7,20,85*,0,82*,44,36,40,42,30
COc1ccc(OC)c(NC(=O)C2CC(=O)N(Cc3ccco3)C2)c1 (configuration not stated),-3,-5,7,5,0,-9,/,/,/,/,/
Cc1nc2cc(NC(=O)Nc3cccc4ccccc34)ccc2n1C,39,4,-131,80*,-1,26,19,21,74*,71*,9
Cc1cc(N2CCN(C(=O)c3ccco3)CC2)c2ccccc2n1,-25,2,8,-4,-2,-2,/,/,/,/,/
CCOC(=O)C(Oc1ccc(=O)n(-c2ccccc2)n1)C(C)=O (configuration not stated),-22,-11,10,84*,0,-5,7,10,7,4,2
O=C(Nc1cccc(F)c1)Nc1ccc2c(c1)CCC2,63*,-8,8,72*,2,-33,-13,-29,78*,29,18
C[C@@H]1CN([C@H](C)CO)C(=O)c2cc(Br)cnc2O[C@@H]1CN(C)C(=O)Cc1ccccc1,/,-9,5,/,-2,/,/,/,/,/,/
SMILES,SENP6 inh,NRP1-CendR mod,SENP8 block-1,SENP7 inh,SENP1 FRET inh,SENP8 block-2,SENP8 conf,SENP6 conf,SENP7 confirm,Casp3 SENP sel,Luc interf
COc1ccc2c(c1)CCc1c-2n[nH]c1C(=O)NCCC(C)C,48,0,9,60*,0,56*,23,54*,85*,52*,10
COCCCn1cc(CN2CC(N3CCSCC3)CS2(=O)=O)nn1 (configuration not stated),/,14,27,/,1,/,/,/,/,/,/
CC(C)Oc1cc(F)ccc1-c1cc(C(=O)Nc2cccc(C(F)(F)F)c2)[nH]n1,/,-6,12,/,-1,/,/,/,/,/,/
CCC1(c2ccccc2)SC(=O)NC1=O (configuration not stated),/,3,6,/,0,/,/,/,/,/,/
COc1cccc(OCc2nc3ccccc3[nH]2)c1,67*,-6,25,74*,4,65*,73*,72*,93*,86*,75*
COc1ccc(NC(=O)c2cc3ccccc3o2)cc1OC,4,3,1,7,1,-8,/,/,/,/,/
CCN(CC)Cc1cc(Oc2ccc(O)c(CN(CC)CC)c2)ccc1O,/,9,7,/,2,/,/,/,/,/,/
O=C(Nc1nnc(C(F)(F)F)s1)c1cccnc1,55*,-7,-4,48,7,20,54*,54*,88*,85*,66*
O=[N+]([O-])c1nn(-c2ccc3c(c2)OCCO3)n(O)c1=NCc1ccccc1Cl,27,-6,17,64*,1,9,10,32,65*,13,7
Cn1cccc1C(=O)C(=O)Nc1ccc(Cl)cc1,90*,-9,23,95*,1,86*,93*,93*,100*,90*,57*
c1ccc(SCc2nc3ccccc3[nH]2)cc1,21,6,0,28,-9,13,/,/,/,/,/
CNS(=O)(=O)c1ccc(CNC[C@H]2O[C@@H](n3cnc4c(=O)[nH]c(N)nc43)[C@H](O)[C@@H]2O)cc1,/,14,18,/,-5,/,/,/,/,/,/
COc1ccc(-c2nc3cc([N+](=O)[O-])ccc3o2)cc1,34,-14,24,77*,5,17,31,36,50,59*,13
